Hits are enriched below; roughly 2.9% of the tested compounds scored in any of these assays.
SIAE primary = human SIAE inhibitors, primary screen, biochemical, fluorescence polarization, FP-Rh probe, 1536-well HTS; AID 1053197, 2014; 370,000 tested, 0.69% active; SIAE FP-Rh probe binding; inhibition, % at 9.66 µM;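 active = inhibition above a cutoff: mean of compounds within the control limits plus 3 SD of those, cut at about 17% in these data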;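 also: 0% = plate median of compound wells and 100% = probe without SIAE protein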
ATG4B inh = ATG4B protease inhibitors, primary screen, biochemical, fluorescence, uHTS; Cysteine protease ATG4B (Homo sapiens), Q9Y4P1; ATG4B cleavage of LC3-PLA2, NBD-HPC fluorescence, 1 h; inhibition, % at 8.33 µM; 340,000 tested, 0.51% active; in the data active = inhibition above about 40%
Target sequence (Q9Y4P1 whole entry, looked up): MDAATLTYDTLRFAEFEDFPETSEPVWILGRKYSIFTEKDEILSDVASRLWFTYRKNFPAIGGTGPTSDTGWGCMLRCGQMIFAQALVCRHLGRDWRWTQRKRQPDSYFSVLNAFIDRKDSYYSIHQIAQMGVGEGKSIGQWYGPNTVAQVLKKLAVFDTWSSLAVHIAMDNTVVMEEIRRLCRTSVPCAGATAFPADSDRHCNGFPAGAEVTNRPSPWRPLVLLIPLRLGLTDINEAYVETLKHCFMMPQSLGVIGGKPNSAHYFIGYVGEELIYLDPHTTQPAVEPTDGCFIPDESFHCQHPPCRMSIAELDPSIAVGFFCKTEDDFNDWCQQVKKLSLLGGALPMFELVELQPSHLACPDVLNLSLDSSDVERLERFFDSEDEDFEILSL
PRMT1 FP inh = PRMT1 methyltransferase inhibitors, primary screen, biochemical, fluorescence polarization; Protein arginine N-methyltransferase 1 (Homo sapiens), Q99873; recombinant PRMT1, activity-based probe fluorescence polarization; inhibition, % at 2.79 µM; 370,000 tested, 1.3% active;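 active = inhibition above about 21% made by adding two undisclosed values, limit read from the data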
ABHD4 inh = ABHD4 inhibitors, primary screen, biochemical, fluorescence polarization, mouse. AID 720543, 2013. purified mABHD4, FP-Rh probe fluorescence polarization. (Lyso)-N-acylphosphatidylethanolamine lipase (Mus musculus), Q8VD66. inhibition, % at 8.92 µM. 370,000 tested, 0.54% active;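 active = inhibition exceeding the mean over every tested compound plus 3 SD, cut at about 30% in these data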;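 also: 0% = plate median of compound wells and 100% = S159A mutant with DMSO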
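Material: mouse ABHD4 enzyme, wild type; Benchmarks: S159A mutant high control, sample median low control; Buffer or medium: HEPES pH 7.0, NaCl, Pluronic buffer; Signal: fluorescence polarization; Read-out: percent inhibition of probe binding, normalized to plate controls; Timing: pre-incubation 45 min, probe exposure 60 min, at 25 °C; Dosing: 8.92 µM, single dose.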
TCR CD3 inh = inhibitors of human TCR-CD3 interaction, primary screen, biochemical, fluorescence, TAMRA-labeled TCR probe; T-cell receptor (TCR); inhibition, % at 9.4 µM; 360,000 tested, 0.37% active; AID 651800, 2012; in the data active = inhibition above about 19%;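 also: recombinant mutant TCR 2C K166C tagged with TAMRA read by polarization; 0% = receptor in buffer alone and 100% = receptor with positive control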
HTRA1 inhibitor = HTRA1 serine protease inhibitors, primary screen, biochemical, fluorescence polarization, HTS; Q92743; recombinant HTRA1, FP-rhodamine activity-based probe; inhibition, % at 5.96 µM; 340,000 tested, 0.5% active; AID 504803, 2011; in the data active = inhibition above about 36%;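 also: 0% = enzyme with DMSO and 100% = wells lacking enzyme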
* = called active by the depositor; x = not tested or not shown.

SMILES	SIAE primary	ATG4B inh	PRMT1 FP inh	ABHD4 inh	TCR CD3 inh	HTRA1 inhibitor
N#Cc1c(NC(=O)c2ccccc2Cl)n(Cc2ccccc2)c2nc3ccccc3nc12	-3.0	52.3*	1.6	9.7	6.1	-25.8
Cc1ccc(CC(=O)NNC(=O)c2ccncc2)cc1C	0.5	3.8	23.8*	-0.3	-8.6	-2.4
CCC/C=C1/CCCOC(C(=O)NCc2ccc(C)o2)(C(F)(F)F)C1 (centres undefined)	-3.5	15.6	45.3*	-8.5	2.6	-2.9
O=C(Nc1ccc(Cl)c(Cl)c1)C1CCN(c2nnc(-n3cccc3)s2)CC1	-11.8	x	-2.3	-41.6	x	x
COC(=O)C1=C(C)N(CCCC(=O)O)C(=O)NC1c1cc2c(cc1[N+](=O)[O-])OCO2 (centres undefined)	7.8	4.2	27.2*	16.7	-0.8	2.7
COc1ccc(-c2cc(-c3nnc(SCC(=O)Nc4nccs4)n3N)[nH]n2)cc1	-6.1	x	-6.0	-3.8	x	x
COc1ccccc1NS(=O)(=O)c1ccc(O)c(C(=O)OCC(=O)Nc2ccccc2F)c1	4.7	-4.6	-0.7	-0.5	-3.3	-4.2
COC(=O)C1CN(Cc2ccc(OC)cc2)CCS(=O)(=O)N1Cc1ccc(C)cc1 (centres undefined)	1.8	x	3.2	0.3	x	x
CC(C)(C)NC(=O)c1ccccc1-c1nc2ccccc2s1	-3.7	13.1	23.7*	6.2	1.8	0.8
CCCCc1ccc(-n2c(Cc3cccs3)n[nH]c2=S)cc1	-3.1	15.7	21.4*	-2.0	3.6	-1.3
CC(=O)OCC1=C(C(=O)O)N2C(=O)C(NC(=O)CCn3nc(C)c(Cl)c3C)C2SC1 (centres undefined)	-4.8	-1.1	23.7*	-0.2	1.9	5.6
COC(=O)CCC/C=C1/SCC(NC(=O)c2ccccc2)C1=O (centres undefined)	-9.2	3.0	25.6*	1.8	1.1	1.3
CN1CCc2c(sc3c2C(=O)NC(c2ccccn2)N3)C1 (centres undefined)	-8.3	-1.4	26.6*	19.3	6.5	2.0
COc1ccc(-c2noc(C3CCCN(C(=O)Nc4ccc(C)c(F)c4)C3)n2)cc1 (centres undefined)	-8.8	x	4.3	-22.4	x	x
CCOc1ccc(/C=N/Nc2nc(C)cs2)c(O)c1	3.3	0.4	21.4*	4.3	2.0	17.2
COc1cc2c(cc1OC)CSC1C(=O)N(C)C(SC2)C(=O)N1C	-0.1	x	2.7	1.6	x	x
CCN1CCN(C(=S)Nc2ccc(Cl)c(Cl)c2)CC1	1.6	-5.3	-2.0	-2.2	-2.5	-25.9
NC(=S)NN=CCn1cc([N+](=O)[O-])c(=O)[nH]c1=O	3.8	0.1	23.8*	4.6	1.7	3.5
CC(=O)Nc1ccc(NC(=S)NC(=O)/C=C/c2ccco2)cc1	3.9	1.5	21.1*	16.3	2.4	-1.3
Nc1cc(-c2ccncc2)c[nH]c1=O	-0.3	1.6	23.6*	5.2	-4.4	5.0
COC(=O)[C@@]1(C(C)C)N=C(c2cc(OC)c(OC)c(OC)c2)[C@]2(O1)C(=O)N(Cc1cn(-c3ccccc3)nn1)c1cccc(Cl)c12	2.1	x	-1.0	1.1	x	x
Cc1ccc(C)c(C(=O)COc2ccc(C)nc2[N+](=O)[O-])c1	5.3	4.8	21.5*	11.1	4.9	2.9
CCOC(=O)N1CCN(C(=O)C[C@H]2C[C@@]3(C(=O)OCC)CCCC4=C3N(CCC4)C2=O)CC1	-0.5	x	1.1	4.2	x	x
CC1(C)Cc2c(c(=S)nc(-c3ccccc3)n2CCOCCO)CO1	-3.0	-5.2	21.9*	3.1	6.6	-0.5
NC(=O)c1ccc(NC(=O)CSC(=O)c2ccccc2)cc1	-5.3	-50.3	35.9*	-2.5	3.8	12.1
SMILES	SIAE primary	ATG4B inh	PRMT1 FP inh	ABHD4 inh	TCR CD3 inh	HTRA1 inhibitor
CC(C)(C)C(=O)NC1CCCCN(Cc2ccc(Cl)cc2)C1=O (centres undefined)	-3.4	x	-0.6	2.2	x	x
Cc1cccc(C)c1NC(=O)C1CCN(c2ncccn2)CC1	2.7	x	3.0	1.9	x	x
Nn1cc(-c2ccccc2)nc1SCC(=O)Nc1ccc(S(N)(=O)=O)cc1	-1.2	-3.6	23.1*	-3.3	2.8	-8.8
COC(=O)[C@@]1(Cc2ccc(F)cc2)[C@H]2c3cc(C(=O)N4CCCC4)n(Cc4ccc(C)o4)c3C[C@H]2CN1C(=O)c1ccccc1	1.9	x	24.2*	2.4	-9.1	x
O=C(Nc1ccc(CN2CCOCC2)cc1)c1cccc(-c2cc3ccccc3oc2=O)c1	-16.6	-29.7	3.3	-5.0	-6.2	-23.4
Cc1ccc(C)c(N2CCN(C(=O)c3cc4sccc4n3C)CC2)c1	7.1	2.5	22.2*	1.9	0.2	-20.4
O=C(Nc1nc2ccccc2s1)c1ccccc1	-4.2	-3.8	-4.8	-13.8	2.0	-0.1
COc1ccc(/C=N/S(=O)(=O)c2ccc(C)cc2)cc1	-0.7	-2.9	-1.1	-4.5	5.9	1.0
O=C(NC1CCCCC1)c1ccc2ccccc2c1O	-2.3	x	1.6	-10.5	3.0	-12.2
COc1ccc(Cl)cc1C(=O)NNC(=O)C1COc2ccccc2O1 (centres undefined)	4.2	-5.3	-3.1	-2.7	4.6	6.1
CCOc1ccc(N2C(=O)CC(Sc3nc4ccc(OCC)cc4s3)C2=O)cc1 (centres undefined)	-6.2	8.5	2.2	-1.1	5.3	1.0
CC1=C(C)/C(=N\OS(=O)(=O)c2ccc(C)cc2)C=CC1=O	9.2	-5.1	23.7*	8.2	5.6	2.0
O=C(O)c1ccc(-n2cccc2/C=C2/NC(=O)N(c3ccccc3)C2=O)cc1	1.7	5.3	13.1	4.0	23.7*	0.9
COC(=O)C1=C(C)Nc2ccc(C)cc2S1	-14.4	-3.5	23.6*	-5.2	-9.7	6.0
C=CCN1[C@H](C#N)[C@@H](c2ccc(Br)cc2)[C@H]1CO	-2.7	x	-3.8	0.7	x	x
CCOc1cccc(/C=N\NC(=O)Cc2cccs2)c1O	9.3	x	2.7	1.7	x	x
N=c1scc(-c2ccccc2)n1/N=C/c1ccco1	2.4	18.2	33.9*	11.8	-1.9	10.8
Cn1cnc([N+](=O)[O-])c1Sc1ncn[nH]1	2.2	0.0	-2.7	5.5	-11.5	4.2
COC(=O)C1CN(Cc2cn(CCOC(C)=O)nn2)CCS(=O)(=O)N1Cc1ccccc1 (centres undefined)	-3.3	x	-5.0	-0.6	x	x
O=C(NC1CCCCC1)Oc1cc2oc(=O)sc2cc1Br	12.2	0.8	82.4*	33.5*	1.5	9.2
O=C(NC1CCCC1)c1ccc2nc[nH]c2c1	4.5	3.5	3.4	2.5	3.9	4.4
